This is an account of results in ChEMBL document CHEMBL1141703, “Synthesis and in vitro evaluation of imidazopyridazines as novel inhibitors of the malarial kinase PfPK7” (Bioorg Med Chem Lett, 2008).

The target in series [1] is T1, Putative uncharacterized protein pk7 (Plasmodium falciparum, UniProt O96214).
T1 sequence (O96214 whole entry): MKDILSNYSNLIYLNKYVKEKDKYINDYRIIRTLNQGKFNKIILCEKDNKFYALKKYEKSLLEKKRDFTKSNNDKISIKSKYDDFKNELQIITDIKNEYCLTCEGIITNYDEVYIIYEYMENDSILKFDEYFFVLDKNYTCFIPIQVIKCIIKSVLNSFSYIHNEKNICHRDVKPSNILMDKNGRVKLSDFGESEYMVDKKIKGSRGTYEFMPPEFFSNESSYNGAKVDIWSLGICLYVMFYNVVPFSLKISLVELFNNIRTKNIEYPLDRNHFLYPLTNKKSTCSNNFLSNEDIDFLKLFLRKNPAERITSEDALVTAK
The series can be described thus: (§1) Inhibition of Plasmodium falciparum PK7.

Series [2] deals with Plasmodium falciparum. Kind of series: Antimalarial activity against chloroquine-sensitive Plasmodium falciparum 3D7 by [3H]hypoxanthine uptake. In kind it is functional, organism-based. In short, it runs like this:
(§2)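 P. falciparum blood-stage growth measured by ³H-hypoxanthine incorporation, with chloroquine as the reference standard. Strains: 3D7, a drug-sensitive laboratory clone of the NF54 isolate, and K1 (Thailand), which is resistant to chloroquine, pyrimethamine and cycloguanil. Values are IC50 in μM.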

The test system of series [3] is Plasmodium falciparum. Kind of series: Antimalarial activity against multidrug-resistant Plasmodium falciparum K1 by [3H]hypoxanthine uptake. In kind it is functional, organism-based. In short, it runs like this:
as §2

Series [4] deals with KB. The series can be described thus: Cytotoxicity against human KB cells. In kind it is cell-based.
Series [5] can be described thus: Selectivity index, ratio of IC50 for human KB cells to IC50 for Plasmodium falciparum 3D7. In kind it is toxicity, cell-based. The following applies: read-out: Ratio IC50. In short, it runs like this: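 Ratio of the human KB cell cytotoxicity IC50 to the P. falciparum 3D7 IC50. 3D7 is a drug-sensitive laboratory clone of the NF54 isolate. Parasite IC50 (μM) came from a 3H-hypoxanthine incorporation assay run with chloroquine as the standard.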

The target of series [6] is T2, Putative uncharacterized protein pk7 (Plasmodium falciparum) (UniProt O96214).
T2 sequence (whole entry): T1 sequence (O96214 whole entry)
The description is as §1.

pIC50: −log10 of the molar value. Calls of active or inactive are those of the source. The rule behind the calls is not given here.

On to `C[C@@H](N)c1cccc(N2CCOCC2)c1`, for which, in series [1], the pIC50 was 5.32.
Turning to `C[C@H](CO)Nc1ccc2ncc(-c3ccc(C#N)cc3)n2n1`, the pIC50 in series [1] is 6.00. This pIC50 is 0.68 log units higher than that of the compound before.
`CN(Cc1ccc(F)cc1)c1ccc2ncc(-c3ccc(Cn4ccnc4)cc3)n2n1` gave a pIC50 in series [1] of 4.25.
Take `CC(C)[C@@H](CO)Nc1ccc2ncc(-c3ccc(C(N)=O)cc3)n2n1`: the pIC50 in series [1] was 6.11; in series [2] it was 5.61; in series [3], 5.41; in series [4] it was 4.89. Also, in series [5], the selectivity ratio is 5.27.
Consider `N#Cc1ccc(-c2cnc3ccc(NCC4CCCO4)nn23)cc1` (stereo not given), for which the pIC50 in series [1] was 6.12.
With `CC(C)[C@@H](CO)Nc1ccc2ncc(-c3ccc(C#N)cc3)n2n1`, the pIC50 was 6.55 in series [1], 5.59 in series [2], 5.16 in series [3] and 4.28 in series [4]. Moreover, the selectivity ratio in series [5] came out at 20.1.
Compound `N#Cc1ccc(-c2cnc3ccc(NCCO)nn23)cc1` showed a pIC50 in series [1] of 6.00.
With `COCCNc1ccc2ncc(-c3ccc(C#N)cc3)n2n1`, the pIC50 in series [1] is 5.85.
The same measure, in the same setting: the figure for `C[C@H](N)c1cccc(N2CCOCC2)c1` is 4.60.
The same measure, in the same setting: the figure for `CC(C)[C@@H](CO)Nc1ccc2ncc(-c3ccc(CC#N)cc3)n2n1` is 4.60; for `CN(Cc1ccc(F)cc1)c1ccc2ncc(-c3ccc(C(N)=O)cc3)n2n1` it is 5.96.
In turn, `CN(Cc1ccc(F)cc1)c1ccc2ncc(-c3ccc(CN4CCC(O)CC4)cc3)n2n1` showed a pIC50 in series [1] of 3.99.
The same measure, in the same setting: the figure for `N#Cc1ccc(-c2cnc3ccc(NCc4ccc(N5CCOCC5)cc4)nn23)cc1` is 5.10; for `CC(C)[C@@H](CO)Nc1ccc2ncc(-c3ccc(N)cc3)n2n1` it is 4.47; for `c1cncc(CNc2ccc3ncc(-c4ccncc4)n3n2)c1` it is 5.10.
With `N#Cc1ccc(-c2cnc3ccc(NCC4CC4)nn23)cc1`, the pIC50 in series [1] is 6.24; in series [2], 5.15; in series [3], 4.90; in series [4] it was 4.67. The selectivity ratio in series [5] worked out at 2.96.
In series [1], `CN(Cc1ccc(F)cc1)c1ccc2ncc(-c3ccc(C#N)cc3)n2n1` gave a pIC50 of 5.97.
For `CN(Cc1ccc(F)cc1)c1ccc2ncc(-c3ccc(N)cc3)n2n1`, the pIC50 in series [1] was 4.38. Compared with the last compound, the pIC50 is 1.59 log units lower.
With `CCN(CC)CCCC(C)Nc1ccnc2cc(Cl)ccc12` (stereo not given) [CHLOROQUINE], the pIC50 in series [4] is 4.01.
On to `N#Cc1ccc(-c2cnc3ccc(N[C@H]4CCCC[C@@H]4O)nn23)cc1` (racemic), for which the pIC50 in series [1] is 6.66.
In series [1], `CC(C)[C@@H](CO)Nc1ccc2ncc(-c3ccc(CC(=O)O)cc3)n2n1` gave a pIC50 of 3.95.
Regarding `CN(Cc1cccnc1)c1ccc2ncc(-c3ccc(C#N)cc3)n2n1`, the pIC50 in series [1] is 5.90. Compared with the last compound, the pIC50 is 1.95 log units higher.
In series [1], `CN(Cc1ccc(F)cc1)c1ccc2ncc(-c3ccc(CNCO)cc3)n2n1` had a pIC50 of 4.47.
Regarding `N#Cc1ccc(-c2cnc3ccc(N[C@H]4CC[C@H](O)CC4)nn23)cc1`, the pIC50 in series [1] was 6.89; in series [2] it was 5.99; in series [3], 5.58; in series [4], 4.62. Further, in series [5], the selectivity ratio is 23.3.
On to `N#Cc1ccc(-c2cnc3ccc(NCc4cccnc4)nn23)cc1`, for which the pIC50 in series [1] is 6.09.
For the compound `CN(Cc1ccc(F)cc1)c1ccc2ncc(-c3ccc(CO)cc3)n2n1`, the pIC50 in series [1] is 4.68.
In the case of `CC(C)[C@@H](CO)Nc1ccc2ncc(-c3ccc(CN)cc3)n2n1`, the pIC50 in series [1] is 3.98.
In the case of `CC(C)[C@@H](N)c1cccc(N2CCOCC2)c1`, in series [6], the outcome was inactive.
In the case of `COC[C@H](C)Nc1ccc2ncc(-c3ccc(C#N)cc3)n2n1`, the pIC50 in series [1] is 6.09; in series [2], 5.22; in series [3] it was 4.98; in series [4], 4.59. In series [5], the selectivity ratio was determined as 4.25.
In turn, `N#Cc1ccc(-c2cnc3ccc(N[C@H]4CCC[C@H](O)C4)nn23)cc1` (racemic) had a pIC50 in series [1] of 6.59.
As to `C[C@@H](CO)Nc1ccc2ncc(-c3ccc(C#N)cc3)n2n1`, the pIC50 was 6.36 in series [1], 5.28 in series [2], 5.00 in series [3] and 4.67 in series [4]. In series [5], the selectivity ratio was 4.03.
Compound `COc1ccc(-c2cnc3ccc(NCc4cccnc4)nn23)cc1` had a pIC50 in series [1] of 4.94.
As to `CC(C)[C@@H](CO)Nc1ccc2ncc(-c3ccc(CO)cc3)n2n1`, in series [1], the pIC50 was 5.13.
Take `N#Cc1ccc(-c2cnc3ccc(NC4CCCNC4)nn23)cc1` (racemic): the pIC50 in series [1] was 5.68. Against the preceding compound, the pIC50 is 0.55 log units higher.
`CC(C)[C@H](N)c1cccc(N2CCOCC2)c1`: the pIC50 in series [1] is 4.37. Compared with the last compound, the pIC50 is 1.31 log units lower.
Still for that read-out and setting: then `N#Cc1ccc(-c2cnc3ccc(NC4CCCCC4)nn23)cc1`, with 6.47.

As a reminder, the pIC50 is −log10 of the IC50, conventionally taken in molar units. A high value points to a low IC50.
